Assay outcomes deposited in PubChem BioAssay by several laboratories.
Autophagy mod: modulators of autophagy; MEF GFP-LC3 puncta imaging; test concentration mostly 10 µM; calls only at 10 µM (by protocol); hit rate 0.98% among 190,000; AID 463193;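 active = percentage of spot-positive cells more than 3 SD above its plate mean, without a fluorescence outlier flag or 80% toxicity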
Dynein transport: blocks dynein driven cargo transport along microtubules | 3617.4 mouse cells, GR-EGFP nuclear translocation imaging; test concentration mostly 20 µM; stimulated with dexamethasone, 1 µM; hits give low values | z-score, hits read low | hit rate 0.47% among 220,000 | AID 1381;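 active = plate z-score of nuclear minus cytoplasmic receptor signal below a set negative limit, without overly bright fluorescence or cell loss, cut at about -3.5 in these data, passing the limit was not always enough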;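 also: z-score of nuclear minus cytoplasmic ring GR-EGFP intensity difference per well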
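Buffer or medium: Induction medium lacking tetracycline, stripped serum | Also added: Dexamethasone agonist, 1.0 µM final, for 30 min | Timing: 48 h induction, 1 h compound, 30 min dex at 37 °C | Detection: Formaldehyde fixation, Hoechst nuclear stain, 10x automated fluorescence imaging | Measure: Nuclear versus cytoplasmic GR-EGFP signal, averaged per well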
PTEN del growth: suppresses growth of cells with PTEN deletion; HCT116 PTEN-null viability, CellTiter-Glo, 60 h; hits give low values; viability, % at 10 µM; hit rate 1.2% among 140,000;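 active = viability at or below a set limit, 4 SD under the median of all tested compounds, cut at about 3.7% in these data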;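 also: PTEN knockout HCT116 line with beta catenin targeted HCT116 as companion control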
SDO1 yeast rescue: compounds rescuing growth of sdo1-depleted yeast, bone marrow failure model; S. cerevisiae sdo1-depleted JHY4D growth rescue, OD600 30 h; hits give high values; pdr5 snq2 efflux-pump mutant strain; z-score at 10 µM; hit rate 0.21% among 140,000; AID 817;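 active = z-score above 3 at both the 24 hr and the 30 hr optical density reads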
bCat KO growth: beta-catenin-lacking colon tumor cell growth suppression. HCT116 beta-catenin knockout viability, CellTiter-Glo, 60 h; hits give low values. viability, % at 10 µM. hit rate 1.5% among 140,000. AID 818;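 active = viability at or under a set limit, the compound median less 4 SD, cut at about 6% in these data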
Each line names hits and unclear results; the compound was inactive in the other large screens. Rows were chosen to be rich in hits. Some 2.2% of all compounds tested hit in one or more screens of this group.

COc1cc2c(cc1OC)CN(c1ccc(-c3ccccc3OC)nn1)CC2	bCat KO growth 2.7
CCOc1cc(CNCCO)cc(Br)c1OCc1ccc(Cl)cc1	PTEN del growth 1.2, bCat KO growth 1.7
Cc1ccc(CNC(=O)CCCC(=O)O)cc1	none
COc1ccc2nc(N/C(N)=N/C(=S)Nc3c(C)cccc3C)nc(C)c2c1	Autophagy mod active (no result: PTEN del growth, SDO1 yeast rescue, bCat KO growth)
CNC(=O)COC(=O)c1cc(SC)ccc1Cl	Autophagy mod active (no result: PTEN del growth, SDO1 yeast rescue, bCat KO growth)
CCN(CC)S(=O)(=O)c1cc(C(=O)OCC(=O)NC(=O)c2cccn2C)ccc1C	none
Cc1nc2cc(N3CCCCC3)c(NC(=O)c3ccncc3)cc2c(=O)n1Cc1ccc(Cl)cc1	Autophagy mod active, PTEN del growth 1.1, bCat KO growth 1.2
CC1CCCC(NCC(O)COC(c2ccc(F)cc2)c2ccc(F)cc2)C1C (centres undefined)	Autophagy mod active (no result: PTEN del growth, SDO1 yeast rescue, bCat KO growth)
COc1cc(C)nc(-c2csc(C)n2)n1	none (no result: Autophagy mod, PTEN del growth, SDO1 yeast rescue, bCat KO growth)
CCn1c(NCCO)nc2c(c1=O)C(C)(CC)Cc1ccccc1-2 (centres undefined)	none (no result: Autophagy mod, PTEN del growth, SDO1 yeast rescue, bCat KO growth)
CN(C)CCCN=Cc1c(O)n(Cc2ccc3c(c2)OCO3)c(=O)c2ccccc12	Autophagy mod active (no result: PTEN del growth, SDO1 yeast rescue, bCat KO growth)
CCOc1ccc(C2OC34CCCCC3C(C#N)(C#N)C2(C#N)C(=N)O4)cc1OC (centres undefined)	SDO1 yeast rescue 5.7
CCCCOCCCNC(=O)N[C@H](C(=O)OC)C(C)CC (some centres undefined)	none (no result: Autophagy mod, PTEN del growth, SDO1 yeast rescue, bCat KO growth)
O=C(Nc1nc2c(Br)cc(Br)cc2c(=O)s1)C1CCC1	none (no result: Autophagy mod, PTEN del growth, SDO1 yeast rescue, bCat KO growth)
COc1cc([C@@H]2[C@H]3CN(C)CC=C3C(C#N)=C(N)C2(C#N)C#N)cc2c1OCO2	Autophagy mod active
CC(/C=N/n1c(-c2ccco2)n[nH]c1=S)=C\c1ccco1	none
COc1ccc(C(=O)NCCCc2nc3ccccc3n2Cc2ccccc2C)cc1OC	Autophagy mod active
Cn1cc(C(=O)c2ccc(Cl)cc2Cl)cc1C(=O)N/N=C(\N)COc1cccc(C(F)(F)F)c1	bCat KO growth 5.2
O=C(Cc1ccc(F)cc1)N1CCC(N2CCC(C(=O)N3CCOCC3)CC2)CC1	none (no result: PTEN del growth, SDO1 yeast rescue, bCat KO growth)
Cc1cc(C)n2c(Br)c(CN3CCCC(C)C3)nc2n1 (centres undefined)	none (no result: PTEN del growth, SDO1 yeast rescue, bCat KO growth)
COc1ccc(C(C)=O)cc1CSc1nc2ccccc2o1	PTEN del growth 1.0, bCat KO growth 1.1
Cc1conc1NC(c1cccs1)c1ccc2cccnc2c1O (centres undefined)	PTEN del growth 2.6, bCat KO growth 3.5
COc1cc(SC)ccc1C(=O)OCC(=O)NC1CC1	none (no result: PTEN del growth, SDO1 yeast rescue, bCat KO growth)
CCOc1ccc(NC(=O)CCC(=O)NNC(=O)COc2ccccc2C)cc1	Autophagy mod active (no result: PTEN del growth, SDO1 yeast rescue, bCat KO growth)
CCC(=O)NC(c1ccccc1)c1c(OC(C)=O)ccc2ccccc12 (centres undefined)	none (no result: PTEN del growth, SDO1 yeast rescue, bCat KO growth)
Cc1nc(/C=C/c2ccccc2)[nH]c(=O)c1-c1ccccc1	none
CCCSc1cc(NCCOC(C)=O)c([N+](=O)[O-])c2nonc12	none
O=C(CCc1nc2ccccc2c(=O)[nH]1)OCc1ccc(Cl)cc1Cl	none
Cc1c(Cl)cccc1N=c1c([N+](=O)[O-])nn(-c2ccccc2)n1O	Autophagy mod active
COC(=O)c1cc(=O)n(Cc2cccs2)c(=NCc2cccs2)s1	none
COc1ccccc1-c1cc(C(F)(F)F)nc(S(=O)(=O)CCCC(=O)NCc2ccc(F)cc2)n1	none (no result: PTEN del growth, SDO1 yeast rescue, bCat KO growth)
CN1CCN(c2ccc(S(=O)(=O)N3CCCCC3)cc2NC(=O)c2ccc3ccccc3c2)CC1	PTEN del growth 1.4, bCat KO growth 2.3
O=C(N/N=C1\CCc2ccccc21)c1ccc(O)cc1	none (no result: PTEN del growth, SDO1 yeast rescue, bCat KO growth)
Cc1cc(-n2ccnc2)n2c(nc3ccccc32)c1C#N	none
CNC(=O)C1C(=S)NC(N)=C(C#N)C1c1ccccc1 (centres undefined)	PTEN del growth 1.0, bCat KO growth 0.5
N#CC(c1ccccc1)c1ccc2c(C(F)(F)F)cc(C(F)(F)F)nc2n1 (centres undefined)	none
Cc1cc(C)cc(NC(=O)C(NCCN2CCOCC2)c2ccccc2)c1 (centres undefined)	none (no result: PTEN del growth, SDO1 yeast rescue, bCat KO growth)
Cc1ccsc1/C=N/NC(=O)c1ccc(Cn2cc(Br)cn2)o1	Autophagy mod active
O=C(CSc1ccc(-c2ccccn2)nn1)N1CCCC1	none (no result: PTEN del growth, SDO1 yeast rescue, bCat KO growth)
Cc1ccccc1OCC(O)Cn1nnc2ccccc21 (centres undefined)	Autophagy mod active
Cc1cc(C)n(-c2nc3c(c(=O)[nH]c(=O)n3C)n2CC(O)COc2ccc(Cl)cc2Cl)n1 (centres undefined)	Autophagy mod active
CC(=O)c1cccc(CN2CCN(Cc3ccccc3)C(CCO)C2)c1 (centres undefined)	none (no result: PTEN del growth, SDO1 yeast rescue, bCat KO growth)
CCOc1ccc2nc(N3C(=O)/C(=C/c4ccc(Cl)cc4)NC3=S)sc2c1	Autophagy mod active
CC12CCC(C(=O)N(NC(=O)c3ccc(O)cc3)C1=O)C2(C)C (centres undefined)	none
COc1ccc(Oc2c(Cl)cnn(-c3ccc(Cl)c(Cl)c3)c2=O)cc1	PTEN del growth 0.7, bCat KO growth 1.0
COc1cc(CNCCO)cc(Cl)c1OCc1ccccc1Cl	none (no result: PTEN del growth, SDO1 yeast rescue, bCat KO growth)
O=C(Nc1ccc(N2CCCC2)c(Cl)c1)c1ccco1	none
CCN1/C(=C/c2ccc3cc(C)ccc3[n+]2CC)Sc2cc(C)c(C)cc21	Autophagy mod active (no result: PTEN del growth, SDO1 yeast rescue, bCat KO growth)
CCn1c2ccc(Cl)cc2c2nc3ccccc3nc21	none
Cc1ccc(-c2ccc(/C=C(\C#N)C(=O)Nc3cc(C)nn3-c3ccccc3)o2)cc1	Autophagy mod active
Cc1ccc(C)c(NC(=O)Cn2nnc(-c3ccc(N4CCOCC4)cc3)n2)c1	Autophagy mod active (no result: PTEN del growth, SDO1 yeast rescue, bCat KO growth)
CC(=O)NCCCc1nc2ccccc2n1Cc1ccccc1F	none (no result: Autophagy mod, PTEN del growth, SDO1 yeast rescue, bCat KO growth)
COc1cccc(/C=C/C(=O)c2ccc(NS(=O)(=O)c3ccc(C)cc3)cc2)c1	none
Cc1cc(NC(=O)c2cccs2)n(-c2nc3ccccc3[nH]2)n1	none (no result: PTEN del growth, SDO1 yeast rescue, bCat KO growth)
CCOC(=O)c1c(NC(=O)c2cc3n(n2)C(C(F)(F)F)CC(c2cccs2)N3)sc(C)c1C (centres undefined)	PTEN del growth 1.0, bCat KO growth 1.5
Fc1ccc(Oc2ccc3nnc(C(F)(F)F)n3n2)cc1	none (no result: PTEN del growth, SDO1 yeast rescue, bCat KO growth)
CCOc1cc(CNCCO)cc(Br)c1OCc1ccccc1Cl	PTEN del growth 1.4, bCat KO growth 1.2
CCOc1ccc(NC(=O)CNC(=O)c2cn(-c3ccccc3OC)c(=O)c3ccccc23)cc1	none
O=[N+]([O-])c1ccc(-c2cnc(SC(c3ccccc3)c3ccccc3)[nH]2)cc1	bCat KO growth 3.9
C/C(N)=C(/C#N)C(=O)COC(=O)Cc1coc2cc(C)ccc12	none (no result: PTEN del growth, SDO1 yeast rescue, bCat KO growth)
CCN(c1ccccc1)S(=O)(=O)c1cc(C(=O)O)ccc1C	none
Cc1ccc(C(=O)Nc2ccccc2C(=O)NC(C(=O)O)C(C)C)cc1 (centres undefined)	PTEN del growth 0.8, bCat KO growth 0.5
CCOc1ccccc1N1CC(C(=O)Nc2c(C)n(C)n(-c3ccccc3)c2=O)CC1=O (centres undefined)	none (no result: PTEN del growth, SDO1 yeast rescue, bCat KO growth)
CCCCCn1nc(-c2ccccc2)c2nc3ccccc3nc21	Autophagy mod active
FC(F)(F)c1nnc2c(Sc3ccccn3)nc3ccccc3n12	PTEN del growth 2.7, bCat KO growth 2.1
